Source: PubChem
Mdm2 ligase inh: MDM2-luciferase reporter signal enhancers, primary screen, MDM2 E3 ligase inhibitor project, cell-based, luminescence, 1536-well; E3 ubiquitin-protein ligase Mdm2 (Homo sapiens), Q00987; cell-based MDM2 ubiquitination luciferase reporter, 2 h; 0 = plate control, 100 = twice control, blank-subtracted; signal enhancement, % at 5 µM; 0.11% of 210,000 active; AID 1230, 2008;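 active = signal enhancement of 30% or more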;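 note: luminescence tracks abundance of the self-degrading MDM2-luciferase fusion protein; higher signal means inhibition of MDM2 E3 ligase activity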
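Material: stable MDM2–luciferase fusion reporter cells / Quantity: 2000 cells/well / Dosing: single 5 µM compound dose, 0.2% final DMSO / Buffer or medium: DMEM / Schedule: 4 h cell settling then 2 h compound exposure, 37 °C / Detection: luminescence with SteadyLite reagent, 15 min at room temperature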
S1P4 antag: S1P4 receptor antagonists, primary screen, cell-based; Sphingosine 1-phosphate receptor 4 (Homo sapiens), O95977; S1P4-expressing cells, antagonist mode, reporter read-out; inhibition, % at 4.98 µM; 0.26% of 220,000 active; in the data active = inhibition above about 29%;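 note: 0% = wells stimulated with agonist and 100% = vehicle wells without agonist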
Target sequence (O95977 whole entry, looked up): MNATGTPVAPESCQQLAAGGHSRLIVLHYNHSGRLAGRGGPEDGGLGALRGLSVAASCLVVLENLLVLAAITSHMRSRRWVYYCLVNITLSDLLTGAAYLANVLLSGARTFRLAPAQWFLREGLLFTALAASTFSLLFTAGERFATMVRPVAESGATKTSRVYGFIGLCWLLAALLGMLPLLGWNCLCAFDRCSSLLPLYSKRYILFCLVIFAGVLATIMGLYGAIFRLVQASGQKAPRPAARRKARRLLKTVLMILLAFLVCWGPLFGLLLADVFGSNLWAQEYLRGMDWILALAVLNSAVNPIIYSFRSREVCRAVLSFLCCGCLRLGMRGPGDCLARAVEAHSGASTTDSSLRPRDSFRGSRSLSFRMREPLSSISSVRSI
S1P4 agonist: S1P4 receptor agonists, primary screen, cell-based; Sphingosine 1-phosphate receptor 4 (Homo sapiens), O95977; S1P4-expressing cell line, agonist reporter assay; activation, % at 4.98 µM; 0.35% of 220,000 active; AID 1509, 2009; in the data active = activation above about 11%;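 note: 0% = DMSO vehicle and 100% = reference agonist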
S1P3 antag: S1P3 receptor antagonists, primary screen, cell-based. Sphingosine 1-phosphate receptor 3 (Homo sapiens), Q99500. 0.27% of 170,000 active. CHO S1P3 NFAT-BLA reporter, FRET fluorescence, antagonist mode. inhibition, % at 4.98 µM;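 active = inhibition above the plate cutoff, the mean inhibition of test wells on that plate plus 3 SD, cut at about 28% in these data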;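 note: cells challenged with S1P at its EC80 of 0.8 µM; blue over green emission ratio from cleaved BLA substrate after 4 h stimulation; 0% = S1P-stimulated wells and 100% = unstimulated DMSO-only wells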
Lmaj promast: Leishmania major promastigote growth inhibition, primary screen; Leishmania major promastigotes, resazurin fluorescence viability; inhibition, % at 10 µM; 9% of 200,000 active; in the data active = inhibition above about 50%;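 note: promastigotes grown with compound for 44 hours at 28 °C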
Numbers without * were called inactive. This is one part of a sample in which hits are shown more often than they occur.

Screening CCC(C)C(NC(N)=O)C(=O)Nc1ccc(C)c(Cl)c1 (stereo unspecified) returned Mdm2 ligase inh 2.8, S1P4 antag -16.3, S1P4 agonist -0.5, S1P3 antag -9.0 and Lmaj promast 58.4*.
Screening CCOC(=O)Cc1csc(NC(=S)NC(=O)c2ccc(Cl)cc2)n1 returned Mdm2 ligase inh -18.0, S1P4 antag -7.3, S1P4 agonist 1.0 and Lmaj promast -9.2.
CCOC(=O)CSc1nc2ccc(Nc3nc(N4CCOCC4)nc(N4CCOCC4)n3)cc2s1 was read as S1P4 antag 6.0, S1P4 agonist -1.8 and Lmaj promast 19.9.
For CC(=O)Nc1ccc(NC(=O)c2ccccc2Sc2ccc([N+](=O)[O-])cc2Cl)cc1 the results were Mdm2 ligase inh -4.3, S1P4 antag -12.5, S1P4 agonist 3.7, S1P3 antag -0.7 and Lmaj promast 94.2*.
`FC(F)(F)c1cccc(OCCN2CCN(Cc3ccccc3)CC2)c1` gave Mdm2 ligase inh 2.8, S1P4 antag -7.7, S1P4 agonist 2.5, S1P3 antag 0.8 and Lmaj promast 76.2*.
Screening CC(C)CN1CCC(C(=O)N2CCN(c3ccccc3F)CC2)CC1 returned Mdm2 ligase inh 3.6, S1P4 antag -21.8, S1P4 agonist 1.2, S1P3 antag -6.9 and Lmaj promast 81.9*.
`Cc1ccc(C(C(=O)Nc2ccc3c(c2)OCO3)N(C)C(=O)Cc2c[nH]c3ccccc23)cc1` (stereo unspecified) gave Mdm2 ligase inh -14.7, S1P4 antag -11.1, S1P4 agonist -0.3, S1P3 antag -6.0 and Lmaj promast 69.6*.
Screening Cc1ccc(-c2nc3c(=O)n(-c4ccccc4)c4c(c(=O)n(C)c(=O)n4C)c3o2)cc1 returned Mdm2 ligase inh -2.0, S1P4 antag 8.8, S1P4 agonist 0.9 and S1P3 antag -13.6.
For O=C(NCc1ccc(Cl)cc1)C(=O)NCC(c1cccnc1)N1CCN(c2ccc(F)cc2)CC1 (stereo unspecified) the results were Mdm2 ligase inh -9.1, S1P4 antag -4.7, S1P4 agonist 0.1, S1P3 antag -10.5 and Lmaj promast 94.0*.
Screening CCCC1CCC(c2nc(-c3cccnc3)no2)CC1 (stereo unspecified) returned Mdm2 ligase inh -4.4, S1P4 antag -4.7, S1P4 agonist -2.7, S1P3 antag 3.9 and Lmaj promast -4.4.
For O=C1/C(=C/c2ccco2)SC(=S)N1C1CCS(=O)(=O)C1 (stereo unspecified) the results were Mdm2 ligase inh -6.8, S1P4 antag -27.6, S1P4 agonist 0.8, S1P3 antag 2.5 and Lmaj promast 93.2*.
`Cc1ccc(OCC(=O)NCCc2c[nH]c3ccccc23)cc1` gave Mdm2 ligase inh 9.1, S1P4 antag -5.7, S1P4 agonist 0.5, S1P3 antag -22.7 and Lmaj promast 13.3.
Screening CC(C)OC(=O)CC(=O)CSc1nc2c(c(-c3cccs3)c1C#N)CCC2 returned Mdm2 ligase inh -11.9, S1P4 antag -8.5, S1P4 agonist 1.8, S1P3 antag -16.7 and Lmaj promast -2.3.
Screening CC(C)c1ccccc1OCCNS(C)(=O)=O returned Mdm2 ligase inh -11.5, S1P4 antag 15.7, S1P4 agonist -2.0, S1P3 antag -5.0 and Lmaj promast -3.2.
For CN1C(=S)SC2CS(=O)(=O)CC21 (stereo unspecified) the results were Mdm2 ligase inh -11.7, S1P4 antag 0.0, S1P4 agonist -0.1 and S1P3 antag -3.1.
For O=C(c1ccco1)N(CC1CCCO1)c1nc(-c2ccccc2)cs1 (stereo unspecified) the results were Mdm2 ligase inh -14.1, S1P4 antag -7.3, S1P4 agonist 1.9, S1P3 antag 18.6 and Lmaj promast 12.2.
For N/C(=N\OC(=O)CSc1ccccc1)c1ccc([N+](=O)[O-])cc1 the results were Mdm2 ligase inh -9.6, S1P4 antag -11.8, S1P4 agonist 0.2, S1P3 antag 0.9 and Lmaj promast 64.0*.
Screening COc1ccc(N(C)S(=O)(=O)c2c(C)[nH]c(=O)[nH]c2=O)cc1 returned Mdm2 ligase inh -2.9, S1P4 antag -16.8, S1P4 agonist 3.7, S1P3 antag 21.5 and Lmaj promast 2.6.
